ChEMBL document CHEMBL3351639, “Fluorinated analogues of marsanidine, a highly α2-AR/imidazoline I1 binding site-selective hypotensive agent. Synthesis and biological activities” (Eur J Med Chem, 2014)
pEC50, pIC50, pKi: −log10 of the molar value.

Tests used:
[1] = target: T1, Adrenergic receptor alpha-1 (Rattus norvegicus, UniProt P15823+P23944+P43140); experiment: Displacement of [3H]prazosin from alpha1-adrenoceptor in Sprague-Dawley rat brain membranes after 45 mins by liquid scintillation counting; assay type: cell membranes, Membrane
T1 sequence (P15823 whole entry): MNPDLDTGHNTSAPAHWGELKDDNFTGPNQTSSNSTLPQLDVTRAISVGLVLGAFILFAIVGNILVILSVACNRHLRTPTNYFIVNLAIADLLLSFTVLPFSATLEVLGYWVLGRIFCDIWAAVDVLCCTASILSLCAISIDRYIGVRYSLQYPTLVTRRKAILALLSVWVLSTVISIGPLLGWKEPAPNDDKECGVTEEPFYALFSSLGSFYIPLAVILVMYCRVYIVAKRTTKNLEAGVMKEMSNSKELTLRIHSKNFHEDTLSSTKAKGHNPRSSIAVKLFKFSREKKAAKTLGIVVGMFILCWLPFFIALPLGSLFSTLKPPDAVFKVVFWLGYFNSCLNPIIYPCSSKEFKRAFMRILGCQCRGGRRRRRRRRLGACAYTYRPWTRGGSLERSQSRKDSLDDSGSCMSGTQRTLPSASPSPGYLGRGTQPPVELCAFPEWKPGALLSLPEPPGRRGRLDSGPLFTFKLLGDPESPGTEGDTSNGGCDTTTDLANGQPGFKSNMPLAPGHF
T1 sequence (P23944 whole entry): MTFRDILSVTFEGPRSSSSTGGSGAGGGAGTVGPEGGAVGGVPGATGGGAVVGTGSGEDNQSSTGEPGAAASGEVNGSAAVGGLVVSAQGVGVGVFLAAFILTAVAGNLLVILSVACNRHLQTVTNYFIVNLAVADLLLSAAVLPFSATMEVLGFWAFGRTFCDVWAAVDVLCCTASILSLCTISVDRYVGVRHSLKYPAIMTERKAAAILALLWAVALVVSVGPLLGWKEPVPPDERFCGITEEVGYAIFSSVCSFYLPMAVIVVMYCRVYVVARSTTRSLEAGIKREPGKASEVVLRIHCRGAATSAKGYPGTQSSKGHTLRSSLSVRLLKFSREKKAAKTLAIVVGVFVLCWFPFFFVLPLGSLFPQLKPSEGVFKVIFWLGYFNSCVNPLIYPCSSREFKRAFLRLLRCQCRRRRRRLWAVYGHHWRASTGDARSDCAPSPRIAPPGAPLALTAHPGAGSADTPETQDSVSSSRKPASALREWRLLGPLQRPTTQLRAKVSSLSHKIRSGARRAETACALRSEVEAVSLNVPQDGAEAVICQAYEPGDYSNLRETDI
T1 sequence (P43140 whole entry): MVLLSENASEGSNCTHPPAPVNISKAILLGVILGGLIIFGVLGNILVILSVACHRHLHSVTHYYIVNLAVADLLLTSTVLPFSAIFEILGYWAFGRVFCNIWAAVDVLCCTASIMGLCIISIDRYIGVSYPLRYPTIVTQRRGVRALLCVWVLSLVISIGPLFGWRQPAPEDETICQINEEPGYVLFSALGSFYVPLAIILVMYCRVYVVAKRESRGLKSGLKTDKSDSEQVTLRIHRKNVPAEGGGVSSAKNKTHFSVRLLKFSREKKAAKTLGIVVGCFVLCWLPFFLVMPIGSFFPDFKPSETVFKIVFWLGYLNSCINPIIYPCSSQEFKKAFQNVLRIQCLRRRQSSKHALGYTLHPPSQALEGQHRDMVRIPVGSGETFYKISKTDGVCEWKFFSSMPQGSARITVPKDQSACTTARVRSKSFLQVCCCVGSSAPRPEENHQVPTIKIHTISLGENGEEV
In short: (§1)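 Crude P2 membranes from brains of male Sprague-Dawley rats (250–280 g), 0.2–0.3 mg protein. Radioligand 1 nM [3H]RX821002 (α2) or [3H]prazosin (α1); 11 concentrations of compound, 0.1 nM–100 µM. Non-specific binding: 10 µM rauwolscine (α2) or 10 µM phenylephrine (α1). Triplicate incubation, RT, 45 min. PEI-soaked glass-fibre filtration, then scintillation counting. Ki by Cheng-Prusoff; 3–4 experiments, or one for low-affinity compounds.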

[2] = target: T2, Adrenergic receptor alpha-2 (Rattus norvegicus, UniProt P22086+P19328+P22909); experiment: Displacement of [3H]RX821002 from alpha2-adrenoceptor in Sprague-Dawley rat brain membranes after 45 mins by liquid scintillation counting; assay type: cell membranes, Membrane; in short: as §1
T2 sequence (P22086 whole entry): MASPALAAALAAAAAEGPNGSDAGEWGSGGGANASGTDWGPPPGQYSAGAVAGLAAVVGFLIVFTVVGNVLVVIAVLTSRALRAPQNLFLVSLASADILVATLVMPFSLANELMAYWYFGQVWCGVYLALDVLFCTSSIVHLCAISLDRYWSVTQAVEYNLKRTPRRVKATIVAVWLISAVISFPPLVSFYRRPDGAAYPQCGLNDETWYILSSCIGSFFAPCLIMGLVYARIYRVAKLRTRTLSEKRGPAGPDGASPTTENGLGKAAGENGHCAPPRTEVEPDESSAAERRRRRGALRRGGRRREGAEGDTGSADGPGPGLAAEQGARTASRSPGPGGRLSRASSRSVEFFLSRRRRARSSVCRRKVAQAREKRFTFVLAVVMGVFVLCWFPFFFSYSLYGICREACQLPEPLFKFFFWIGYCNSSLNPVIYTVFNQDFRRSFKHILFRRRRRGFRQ
T2 sequence (P19328 whole entry): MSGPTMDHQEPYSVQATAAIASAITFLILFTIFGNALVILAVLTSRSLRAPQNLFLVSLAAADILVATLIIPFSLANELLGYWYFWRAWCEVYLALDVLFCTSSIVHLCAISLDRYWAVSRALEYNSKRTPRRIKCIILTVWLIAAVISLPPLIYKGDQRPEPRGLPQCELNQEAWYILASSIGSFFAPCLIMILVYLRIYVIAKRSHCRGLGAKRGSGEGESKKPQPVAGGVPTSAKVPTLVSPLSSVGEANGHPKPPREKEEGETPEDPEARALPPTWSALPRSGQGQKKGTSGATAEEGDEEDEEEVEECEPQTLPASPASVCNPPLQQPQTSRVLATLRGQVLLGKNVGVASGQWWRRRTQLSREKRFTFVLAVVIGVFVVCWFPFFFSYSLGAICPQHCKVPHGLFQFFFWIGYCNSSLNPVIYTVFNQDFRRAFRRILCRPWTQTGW
T2 sequence (P22909 whole entry): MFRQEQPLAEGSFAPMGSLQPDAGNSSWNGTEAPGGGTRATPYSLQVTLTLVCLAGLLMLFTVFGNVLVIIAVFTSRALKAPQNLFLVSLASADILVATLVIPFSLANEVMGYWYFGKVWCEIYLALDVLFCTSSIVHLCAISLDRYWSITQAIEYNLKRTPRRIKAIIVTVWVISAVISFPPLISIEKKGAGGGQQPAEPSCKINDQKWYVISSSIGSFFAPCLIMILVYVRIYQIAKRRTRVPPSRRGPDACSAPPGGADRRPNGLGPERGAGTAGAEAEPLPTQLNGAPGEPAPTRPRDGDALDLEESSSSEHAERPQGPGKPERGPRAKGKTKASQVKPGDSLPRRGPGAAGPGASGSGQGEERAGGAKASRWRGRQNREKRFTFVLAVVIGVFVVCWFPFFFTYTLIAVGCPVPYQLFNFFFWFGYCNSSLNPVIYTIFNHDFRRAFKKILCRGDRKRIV

[3] = Displacement of […] from imidazoline I2 receptor in Sprague-Dawley rat kidney membranes after 45 mins by liquid scintillation counting; assay type: cell membranes, Membrane
Nischarin = Nischarin (Rattus norvegicus, UniProt Q4G017); experiment: Displacement of […] from imidazoline I1 receptor in Sprague-Dawley rat kidney membranes after 45 mins by liquid scintillation counting; assay type: cell membranes, Membrane
[4] = target: T3, Alpha-2B adrenergic receptor (Homo sapiens, UniProt P18089); experiment: Displacement of [3H]RS-79948-197 from human alpha2B adrenoceptor expressed in CHO-K1 cells after 45 mins by liquid scintillation counting; assay type: cell-based
T3 sequence (P18089 whole entry): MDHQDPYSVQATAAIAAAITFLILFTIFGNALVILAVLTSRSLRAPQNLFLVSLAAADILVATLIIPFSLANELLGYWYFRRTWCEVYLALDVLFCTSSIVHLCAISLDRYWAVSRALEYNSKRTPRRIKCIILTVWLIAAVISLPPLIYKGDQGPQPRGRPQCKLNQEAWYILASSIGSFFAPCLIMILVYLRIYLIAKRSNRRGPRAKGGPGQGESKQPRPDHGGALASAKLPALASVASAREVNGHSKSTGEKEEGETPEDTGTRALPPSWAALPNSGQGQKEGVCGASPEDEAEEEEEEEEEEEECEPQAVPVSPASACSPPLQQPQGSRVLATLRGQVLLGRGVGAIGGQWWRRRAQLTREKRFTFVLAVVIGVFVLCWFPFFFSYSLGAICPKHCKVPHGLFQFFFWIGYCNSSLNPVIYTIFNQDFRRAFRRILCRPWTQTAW
In short: (§2)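 Membranes from CHO-K1 cells stably expressing each human α2-AR subtype (6–10 µg protein). Used 0.2 nM [3H]RS-79948-197 and 8 serial dilutions of competitor in 50 mM potassium phosphate, pH 7.4. Non-specific binding defined with 100 µM oxymetazoline. Filtration, then scintillation counting. Run in duplicate, at least 3 repeats. One-site nonlinear fit; IC50 converted to Ki by Cheng-Prusoff.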

[5] = target: T4, Alpha-2A adrenergic receptor (Homo sapiens, UniProt P08913); experiment: Displacement of [3H]RS-79948-197 from human alpha2A adrenoceptor expressed in CHO-K1 cells after 45 mins by liquid scintillation counting; assay type: cell-based; in short: as §2
T4 sequence (P08913 whole entry): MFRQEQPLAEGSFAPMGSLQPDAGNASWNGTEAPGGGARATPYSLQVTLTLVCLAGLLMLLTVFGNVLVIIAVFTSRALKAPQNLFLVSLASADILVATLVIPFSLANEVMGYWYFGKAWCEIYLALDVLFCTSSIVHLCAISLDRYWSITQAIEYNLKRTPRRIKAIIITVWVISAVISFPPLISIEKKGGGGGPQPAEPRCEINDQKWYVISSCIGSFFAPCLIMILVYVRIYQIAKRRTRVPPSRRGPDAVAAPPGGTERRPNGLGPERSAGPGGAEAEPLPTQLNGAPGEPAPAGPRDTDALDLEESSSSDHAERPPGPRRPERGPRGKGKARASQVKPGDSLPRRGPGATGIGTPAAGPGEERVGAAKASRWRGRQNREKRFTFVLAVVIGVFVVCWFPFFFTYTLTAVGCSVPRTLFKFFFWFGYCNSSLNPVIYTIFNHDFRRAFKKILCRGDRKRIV

[6] = target: T5, Alpha-2C adrenergic receptor (Homo sapiens, UniProt P18825); experiment: Displacement of [3H]RS-79948-197 from human alpha2C adrenoceptor expressed in CHO-K1 cells after 45 mins by liquid scintillation counting; assay type: cell-based; in short: as §2
T5 sequence (P18825 whole entry): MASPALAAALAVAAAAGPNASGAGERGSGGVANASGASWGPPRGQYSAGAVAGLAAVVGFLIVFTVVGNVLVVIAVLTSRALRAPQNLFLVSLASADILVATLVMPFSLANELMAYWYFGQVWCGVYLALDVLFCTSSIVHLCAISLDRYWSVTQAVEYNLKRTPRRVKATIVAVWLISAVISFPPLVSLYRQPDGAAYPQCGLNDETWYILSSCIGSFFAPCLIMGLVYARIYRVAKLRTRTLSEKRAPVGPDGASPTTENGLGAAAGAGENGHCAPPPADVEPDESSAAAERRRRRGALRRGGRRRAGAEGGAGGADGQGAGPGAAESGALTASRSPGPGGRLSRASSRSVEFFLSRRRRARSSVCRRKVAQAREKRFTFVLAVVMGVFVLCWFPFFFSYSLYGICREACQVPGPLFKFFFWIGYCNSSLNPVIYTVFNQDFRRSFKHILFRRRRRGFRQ

[7] = target: T4, Alpha-2A adrenergic receptor; experiment: Agonist activity at human alpha2A adrenoceptor expressed in CHO-K1 cells after 30 mins by [35S]GTPgammaS binding assay; assay type: functional, cell-based
In short: (§3)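 Membranes from CHO cells stably expressing human α2A-AR (5 µg protein) were incubated with 7 or 8 serial dilutions of compound and 0.1 nM [35S]GTPγS. Buffer: 25 mM Tris, 1 mM EDTA, 5 mM MgCl2, 20 mM NaCl, 1 µM GDP, 1 mM DTT, 30 µM ascorbic acid, pH 7.4. Incubation 30 min at RT, then vacuum filtration and scintillation counting. Run in duplicate, at least 3 repeats.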

[8] = target: T6, Alpha-2A adrenergic receptor (Homo sapiens) (UniProt P08913); experiment: Intrinsic activity at human alpha2A adrenoceptor expressed in CHO-K1 cells after 30 mins by [35S]GTPgammaS binding assay relative to norepinephrine; assay type: functional, cell-based; in short: as §3
T6 sequence (whole entry): T4 sequence (P08913 whole entry)

Nischarin, sequence (Q4G017 whole entry): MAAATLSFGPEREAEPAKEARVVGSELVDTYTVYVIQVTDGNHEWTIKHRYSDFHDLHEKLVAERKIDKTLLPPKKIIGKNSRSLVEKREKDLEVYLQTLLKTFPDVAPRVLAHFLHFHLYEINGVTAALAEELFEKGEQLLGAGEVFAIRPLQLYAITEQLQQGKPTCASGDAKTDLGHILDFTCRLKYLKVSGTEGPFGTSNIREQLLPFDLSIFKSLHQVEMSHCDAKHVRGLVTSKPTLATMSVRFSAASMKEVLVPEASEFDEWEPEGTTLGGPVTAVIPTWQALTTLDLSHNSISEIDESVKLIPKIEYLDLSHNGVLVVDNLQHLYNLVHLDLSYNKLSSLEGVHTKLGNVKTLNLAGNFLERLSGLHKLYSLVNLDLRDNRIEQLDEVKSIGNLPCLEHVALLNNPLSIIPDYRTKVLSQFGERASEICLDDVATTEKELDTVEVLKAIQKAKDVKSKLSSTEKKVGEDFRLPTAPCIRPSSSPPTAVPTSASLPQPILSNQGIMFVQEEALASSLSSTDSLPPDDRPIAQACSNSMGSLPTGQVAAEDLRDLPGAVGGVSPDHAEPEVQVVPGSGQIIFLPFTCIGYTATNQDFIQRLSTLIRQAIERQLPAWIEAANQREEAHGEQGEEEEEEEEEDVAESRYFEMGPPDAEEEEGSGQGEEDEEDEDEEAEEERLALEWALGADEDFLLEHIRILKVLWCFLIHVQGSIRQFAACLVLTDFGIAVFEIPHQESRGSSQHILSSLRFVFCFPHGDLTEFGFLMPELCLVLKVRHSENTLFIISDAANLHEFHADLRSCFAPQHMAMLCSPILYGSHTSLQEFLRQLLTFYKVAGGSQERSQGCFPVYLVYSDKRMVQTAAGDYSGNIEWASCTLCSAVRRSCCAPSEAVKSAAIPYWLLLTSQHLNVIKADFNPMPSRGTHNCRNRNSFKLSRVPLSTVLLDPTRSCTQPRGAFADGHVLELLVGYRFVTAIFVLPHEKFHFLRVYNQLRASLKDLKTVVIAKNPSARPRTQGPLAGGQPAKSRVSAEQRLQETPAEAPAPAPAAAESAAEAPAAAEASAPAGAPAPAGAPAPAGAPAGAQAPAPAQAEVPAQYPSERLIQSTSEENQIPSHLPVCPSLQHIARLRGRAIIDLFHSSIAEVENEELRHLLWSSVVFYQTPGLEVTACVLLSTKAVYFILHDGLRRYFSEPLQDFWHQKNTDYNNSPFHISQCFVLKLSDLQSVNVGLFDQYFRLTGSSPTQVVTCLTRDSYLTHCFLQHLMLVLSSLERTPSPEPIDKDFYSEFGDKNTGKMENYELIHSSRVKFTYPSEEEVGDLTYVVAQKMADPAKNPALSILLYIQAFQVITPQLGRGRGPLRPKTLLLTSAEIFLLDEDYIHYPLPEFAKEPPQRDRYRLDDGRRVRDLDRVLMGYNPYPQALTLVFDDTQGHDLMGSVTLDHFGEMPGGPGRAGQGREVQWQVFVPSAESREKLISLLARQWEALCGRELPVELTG

Work on `Fc1c(F)c(F)c2c(cnn2N=C2NCCN2)c1F` yielded a Ki [1] of 19.793 µM, a Ki [2] of 3.717 µM and a pKi [3] of 4.64. The pIC50 (Nischarin) was 5.23.

Work on `c1ccc2c(c1)cnn2N=C1NCCN1` [MARSANIDINE] yielded a Ki [2] of 0.01405 µM, a pKi [3] of 4.77 and a pKi [4] of 7.10. It also gave a pKi [5] of 7.28, a pKi [6] of 6.19 and a pEC50 [7] of 7.03. It also gave an Intrinsic activity [8] of 14%.

`Fc1cccc2c1cnn2CC1=NCCN1` gave a Ki [1] of 0.5347 µM, a Ki [2] of 0.1873 µM and a pKi [3] of 7.66. It also gave a pIC50 (Nischarin) of 5.75.

For `Fc1cccc2c1cnn2N=C1NCCN1`, the Ki [1] was 3.807 µM, the Ki [2] was 0.416 µM and the pKi [3] was 5.21. The pIC50 (Nischarin) was 4.83.
